Screening results deposited in PubChem BioAssay by Broad Institute.
EWS-Fli block: EWS/Fli-driven NR0B1 reporter inhibitors, primary screen, A673 cells, NR0B1 luciferase, luminescence, MLPCN library; viability-normalised; inhibition, % at 12.6 µM; hit rate 0.67% among 350,000;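 active = mean inhibition of at least 50% after viability correction, with every replicate also passing that limit; inconclusive = mean reaches 50% but only one of two replicates passes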;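 also: firefly luciferase signal divided by Alamar Blue viability fluorescence both relative to DMSO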
PAX8 reporter: inhibitors of PAX8-driven TPO luciferase reporter, primary screen, RMG-I cells, single concentration; hit rate 1.2% among 360,000; inhibition, % at 12.6 µM; SteadyGlo, 24 h;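 active = mean replicate inhibition at least 60% with every replicate also reaching 60%; inconclusive = only one of the two criteria is met; inactive = mean below 60% and not all replicates reaching 60%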;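 also: luciferase light reporting Pax8 driven TPO promoter activity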
Shn3 3UTR inh: reduction of Shn3 3'UTR firefly luciferase signal, primary screen, Schnurri-3 inhibitor project, cell-based, Clone20 osteoblasts, set 2. hit rate 0.52% among 360,000. Clone20 osteoblast Shn3 3'UTR firefly luciferase, 24 h. inhibition, % at 12.5 µM;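 active = mean inhibition of at least 75% with every replicate also reaching 75%; inconclusive = mean inhibition at least 75% but some replicate below; inactive = mean inhibition below 75%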
aSyn 5UTR inh: MLPCN primary screen, SNCA 5' untranslated region. hit rate 0.82% among 300,000. AID 1813, 2009. alpha-synuclein 5'UTR reporter, inhibitor activity. inhibition, % (tested at 7.5 µM); in the data active = inhibition above about 60%; inconclusive = no clear call, values can overlap the other calls;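 also: H4 neuroglioblastoma cells stably carrying SNCA 5'UTR luciferase fusion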
FN deposit inh: inhibitors of fibronectin matrix deposition, primary screen, AH1F cells, Alexa488-fibronectin fluorescence, plate reader | AH1F fibroblasts, overnight | inhibition, % at 12.6 µM | hit rate 0.086% among 350,000;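 active = mean inhibition across replicates of 30% or more, regardless of how many single replicates reach that level; inconclusive = mean under 30% yet at least half of replicates reach 30%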
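Assay system: AH1F fibroblasts / Quantity: 10000 cells per well / Medium: DMEM plus 2% serum, read in PBS / Reagent: labelled fibronectin 24 nM / Dosing: single dose, pinned / Times: 1 h cell attachment, overnight exposure to compound and label / Signal: fluorescence, ex 485 nm, em 525 nm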
LMP1 NFkB inh: EBV LMP1-driven NF-kappaB luciferase reporter inhibitors, primary screen, cell-based, luminescence, single point. LMP1-induced NF-kappaB luciferase reporter cells. inhibition, % at 12.5 µM. hit rate 0.69% among 350,000; in the data active = inhibition above about 41%; inconclusive = no clear call, values can overlap the other calls
A number is an active result; – = inactive; ? = inconclusive; · = not tested or not shown; ! = not confirmed by another sample. Sampled rows, rich in hits. Any-hit rate of the full collection: about 2.1%.

SMILES	EWS-Fli block	PAX8 reporter	Shn3 3UTR inh	aSyn 5UTR inh	FN deposit inh	LMP1 NFkB inh
CCOC(=O)C(=CNc1ccc(-c2ccco2)c(Cl)c1)C(=O)OCC	–	–	–	–	–	47.3
COc1ccc2c(c1)C(c1ccc(C)o1)=NNC(c1cccnc1)=N2	–	–	–	–	–	–
CCSc1ncc(Cl)c(C(=O)Nc2ccc(S(N)(=O)=O)cc2)n1	–	70.4	–	–	–	–
CCCS(=O)(=O)c1cnc(C2COc3ccccc3O2)nc1N (stereo unspecified)	86	–	–	68	–	71
CCCNC(=O)N[C@@H]1CC[C@@H](CC(=O)NCCc2ccccc2)O[C@@H]1CO	–	–	·	·	–	·
CCCn1cc(SCC(=O)NCC2CCCO2)c2ccccc21 (stereo unspecified)	–	–	–	–	–	–
Cc1ccc(S(=O)(=O)N[C@H]2CC[C@@H](CCNC(=O)CN3CCOCC3)O[C@H]2CO)cc1	–	–	·	·	·	·
CO[C@H]1CN(C)C(=O)c2ccc(NC(=O)Cc3ccccc3)cc2OC[C@@H](C)N(C)C[C@@H]1C	–	–	·	·	–	·
Cc1nc(NC(=O)c2ccco2)sc1-c1csc(Nc2ccc(Cl)cc2Cl)n1	–	–	–	–	–	–
C[C@H]1ON(c2ccccc2)[C@@H](c2ccccc2)[C@@H]1C(=O)N1C(=O)OC[C@@H]1c1ccccc1	–	–	·	·	·	·
Cc1cc(C(=O)Nc2cccc3c2O[C@H](CN(C)Cc2ccc(Oc4ccccc4)cc2)[C@H](C)CN([C@@H](C)CO)C3=O)n(C)n1	–	–	·	·	·	·
C[C@@H]1CN([C@@H](C)CO)C(=O)c2cc(NC(=O)Cc3ccccc3)ccc2O[C@@H](C)CCCCO[C@H]1CN(C)Cc1ccc(C(F)(F)F)cc1	–	76	·	·	·	·
Cc1cc(C(=O)COC(=O)c2cccn2C)c(C)n1Cc1ccco1	–	–	–	76.9	–	–
COc1ccc(C2C(Oc3ccccc3)C(=O)N2c2cc(C)ccc2C)cc1OC (stereo unspecified)	·	·	–	–	–	–
CCOC(=O)C1=C(C)N(CCCC(=O)O)C(=O)NC1c1ccccc1 (stereo unspecified)	–	–	–	–	–	–
C[C@@H]1CCCCO[C@@H](CN(C)CC2CCCCC2)[C@@H](C)CN([C@H](C)CO)C(=O)c2cc(NC(=O)Nc3cccc4ccccc34)ccc2O1	–	–	·	·	·	·
C=C1C(=O)O[C@@H]2C[C@@H](C)[C@@H]3C=CC(=O)[C@@]3(C)[C@@H](OC(C)=O)[C@H]12	62	102	·	95	39	·
O=[N+]([O-])c1ccc(Sc2cccc3cccnc23)c([N+](=O)[O-])c1	–	·	93	–	·	–
Cc1cc(C(=O)Nc2ccc3c(c2)C(=O)N(C)[C@H]2CC[C@@H](CC(=O)N[C@H](C)c4ccccc4)O[C@@H]2CO3)no1	–	–	·	·	–	·
Cc1ccc(S(=O)(=O)Nc2ccc3c(c2)C(=O)N([C@H](C)CO)C[C@@H](C)[C@@H](CN(C)C(=O)c2ccncc2)OCCCC[C@H](C)O3)cc1	–	–	·	·	–	·
CN1C(=O)c2cc(NC(=O)c3ccc(F)c(F)c3)ccc2OC[C@H]2O[C@H](CC(=O)N3CCOCC3)CC[C@H]21	–	–	·	·	–	·
C[C@@H]1CCCCO[C@H](CN(C)Cc2ccc(C(F)(F)F)cc2)[C@@H](C)CN([C@@H](C)CO)C(=O)c2cc(NC(=O)Nc3ccc(F)cc3)ccc2O1	–	91.6	·	·	–	·
C[C@@H]1CCCCO[C@@H](CN(C)S(=O)(=O)c2ccc(Cl)cc2)[C@H](C)CN([C@H](C)CO)C(=O)c2cc(NC(=O)Nc3ccc(C(F)(F)F)cc3)ccc2O1	–	70.3	·	·	–	·
CCS(=O)(=O)N1[C@H](CO)[C@H](c2ccccc2)[C@@H]1CN(C)Cc1ccccn1	·	·	·	·	–	·
COc1ccc(CCn2c(C)ccc2C)cc1OC	·	·	·	–	·	·
SMILES	EWS-Fli block	PAX8 reporter	Shn3 3UTR inh	aSyn 5UTR inh	FN deposit inh	LMP1 NFkB inh
COc1ccc(C(=O)C(CCC(CNC(C)(C)C)C(=O)c2ccc(OC)cc2)CNC(C)(C)C)cc1 (stereo unspecified)	·	·	–	65.5	·	–
COc1ccc(Cn2c(SCc3ccccc3C)nc3cc(OC)c(OC)cc3c2=N)cc1	·	·	90	93	·	–
CC(C)C[C@H]1CN=C(N(C)C)N1CC(C)C	–	–	–	·	–	–
C=CCNc1nc(N)c([N+](=O)[O-])c(Nc2ccccc2OC)n1	–	–	–	?	–	–
C=CC(=O)Nc1sc2c(c1C(N)=O)CCCC2	–	80	–	–	–	–
CCCC(=O)NC(c1ccc(OC)cc1)c1c(O)ccc2ccccc12 (stereo unspecified)	–	–	–	–	–	–
O=C(CCC(=O)OCC(=O)c1ccc(C(F)(F)F)cc1)OCC(=O)c1ccc(C(F)(F)F)cc1	–	–	–	–	–	·
C[C@@H]1CN([C@@H](C)CO)S(=O)(=O)c2ccc(C#Cc3ccccn3)cc2O[C@H]1CN(C)C(=O)C1CC1	–	·	·	·	–	·
Cc1ccc(S(=O)(=O)N(C)C[C@@H]2OCCCC[C@H](C)Oc3ccc(NS(=O)(=O)c4ccc(Cl)cc4)cc3C(=O)N([C@H](C)CO)C[C@@H]2C)cc1	–	73.9	·	·	–	·
C=CCN1CCc2cc(O)c(O)cc2C(c2ccccc2)C1 (stereo unspecified)	–	–	–	·	–	77
CCOc1ccc(-c2nc(CSCC(=O)NCc3ccco3)c(C)o2)cc1	·	·	–	–	·	60
Cc1ccc2nc3n(c(=O)c2c1)-c1cc2ccccc2cc1C(=O)NC3Cc1ccc(O)cc1 (stereo unspecified)	62	–	–	·	–	–
COC(=O)C(CC#Cc1ccc2c(c1)[C@]1(C(=O)N2)[C@H](c2ccccc2OCCO)N2[C@H](c3ccccc3)[C@H](c3ccccc3)OC(=O)[C@H]2[C@@H]1C(=O)N1CCN(c2ncccn2)CC1)C(=O)OC	59.7	109.8	·	·	·	·
Fc1cccc(CN2[C@@H]3CNC[C@H]2C3c2ccc(-c3ccncc3)cc2)c1 (stereo partly specified)	–	–	·	·	–	·
COc1ccc(/C=N/NC(=S)Nc2cccc(C(=O)O)c2)cc1	–	–	–	–	–	–
COc1ccc(N(CC(=O)Nc2cc(Cl)ccc2C)S(=O)(=O)c2c(C)noc2C)cc1	·	–	–	78	–	–
CCCCCCC(=O)N(O)C1CC(=O)N(c2ccc(Br)cc2)C1=O (stereo unspecified)	·	–	–	–	–	42.9
O=C([C@@H]1[C@@H](CO)[C@@H]2Cn3c(cccc3=O)[C@@H]2N1CC1CCCC1)N1CCOCC1	–	–	·	·	·	·
C[C@@H]1CN([C@H](C)CO)S(=O)(=O)c2ccc(C#Cc3ccccc3F)cc2O[C@H]1CN(C)C(=O)c1ccc2c(c1)OCO2	–	63!	–	·	–	–
C/C=C/c1cnc2c(c1)C(=O)N([C@H](C)CO)C[C@H](C)[C@H](CN(C)C(=O)Cc1ccccc1)O2	–	·	·	·	·	·
COc1ccc(-c2cn3cc(C(=O)NN)ccc3n2)cc1	–	–	–	–	–	–
CO[C@H]1CN(C)C(=O)c2cc(NC(=O)Nc3c(C)noc3C)ccc2OC[C@H](C)N(C)C[C@H]1C	–	–	·	·	–	·
